“Also recorded” adds a separate entry of the source.
Columns and labels:
[1] = system: HEK293T cell line (human embryonic kidney); experiment: MTT cytotoxicity assay, HEK293T; type: cell-based; details: 24 h
In short: (§1)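 Cells (1 × 10^4 per well in 0.2 mL medium) were exposed to test compounds, pre-dissolved in DMSO, at 0.01–1 mM for 24 h. Compounds were then washed out with three PBS washes, and MTT was read at once. Five replicates per concentration, each repeated at least three times; IC50 given as mean + SD. MCF7, A549 and HaCaT were grown in DMEM with 10% FBS and 1% streptomycin/penicillin. DU-145 and HEK293T were grown in MEM with 10% FBS. All cultures were kept at 37 °C, 5% CO2.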

[2] = system: HaCat (human keratinocyte); experiment: MTT cytotoxicity assay, HaCat; type: cell-based; details: 24 h
In short: as §1

[3] = system: MCF7 cell line (human breast adenocarcinoma); experiment: MTT cytotoxicity assay, MCF7; type: cell-based
In short: as §1

[4] = system: DU-145 cell line (human prostate carcinoma); experiment: MTT cytotoxicity assay, DU-145; type: cell-based
In short: as §1

[5] = system: A549 cell line (human lung adenocarcinoma); experiment: MTT cytotoxicity assay, A549; type: cell-based
In short: as §1

DU-145 cells [6] = experiment: ROS generation, H2DCF-DA assay; type: cell-based, human; details: DU-145, 24, 48 and 72 h, c = 1 μM
In short: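 DU-145 prostate carcinoma cells grown in MEM with 10% FBS at 37 °C, 5% CO2, seeded in 96-well plates. Cells were exposed continuously to test compound (copper complexes or free ligands), then loaded with the H2DCF-DA probe. ROS was read by fluorescence, with work done in darkness. Signal was related to an untreated negative control and an extra-H2O2 positive control.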

DU-145 cells [7] = experiment: Mitochondrial membrane potential, JC-10 assay; type: cell-based, human; details: DU-145, compounds at IC50, 24 h, JC-10 emission ratio 570 nm/530 nm
In short: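 DU-145 cells were seeded at 1 × 10^4 per 0.2 mL. After 24 h the medium was replaced with test compound solutions, gentamicin (0.5 mg mL−1, positive control) or ciprofloxacin (10 μg mL−1, negative control), then incubated 24 h at 37 °C, 5% CO2. Cells were PBS-washed twice and loaded with JC-10 for 1 h. Emission read at λex 540/λem 570 nm and λex 485/λem 530 nm; red/green ratio reported as mean + SD.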

[8] = system: HEK293T and HaCat normal cell lines; experiment: Cytotoxicity toward normal cell lines, stated in words; type: cell-based, human
In short: as §1

[9] = Stability in DMSO solution by FT-IR; type: physicochemical; details: 2% solution in DMSO, 0-96 h, qualitative
In short: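 ATR FT-IR of 2% solutions of the complexes in DMSO, one drop on the diamond plate, recorded at 1, 24, 48, 72 and 96 h. Settings: 2 cm−1 resolution, 128 scans, 4000–400 and 600–100 cm−1, room temperature. Solution spectra were compared with the solid-state spectra; qualitative only.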

Stability in DMSO/H2O = type: physicochemical
In short: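 UV-Vis spectra of the complexes in DMSO/H2O (9:1, v/v) at room temperature, recorded right after dissolving and at 48 and 96 h. Full range recorded at 10−6 M; d–d bands recorded at 10−4 M.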

[10] = HEK293T, non-cancerous cell line, MTT
[11] = HaCat, non-cancerous cell line, MTT
[12] = MCF7, cancer cell line, 24 h, MTT
[13] = DU145, cancer cell line, 24 h, MTT
[14] = A549, cancer cell line, 24 h, MTT

Compound	IC50 [1, 10]	IC50 [2, 11]	IC50 [3, 12]	IC50 [4, 13]	IC50 [5, 14]	IC50 ([1]; Homo sapiens, HEK-293T)	IC50 ([2]; Homo sapiens, HaCaT)	IC50 ([3]; Homo sapiens, MCF7, 24 h)	IC50 ([4]; Homo sapiens, DU-145, 24 h)	IC50 ([5]; Homo sapiens, A549, 24 h)	ROS generation compared to negative control (order) (DU-145 cells [6])	Reduction of mitochondrial membrane potential (DU-145 cells [7])	Activity toward DU-145 cancer cells [4]	Toxicity towards normal (healthy) cells [8]	Stability in DMSO solution [9]	Stability in DMSO/H2O solution (Stability in DMSO/H2O; DMSO/H2O 9:1 v/v, room temperature, 0 min, 48 h and 96 h, UV-Vis)	Structure after dissolving in biological medium (Stability in DMSO/H2O; biological medium, confirmed by UV-Vis and FT-IR)
N.N.[Cl][Pt][Cl] [Cisplatin, cisplatin, reference compound]	21 ± 1.8 µM	13.3 ± 1.1 µM	50.9 ± 2.6 µM	98.3 ± 1.3 µM	57 ± 1.3 µM												
CCc1ccccn1 [2-Ethylpyridine, 2-ethylpyridine]						> 1000 µM	> 1000 µM	> 1000 µM	> 1000 µM	> 1000 µM	complex 1 > complex 3 > 2-pyridineethanol > 2-ethylpyridyne	most significantly reduced					
OCc1ccccn1 [2-Pyridinemethanol, 2-pyridinemethanol]						> 1000 µM	> 1000 µM	> 1000 µM	> 1000 µM	> 1000 µM							
trans-[CuCl2(etpy)2] [Complex 1]	> 1000 µM	> 1000 µM	> 1000 µM	> 1000 µM	> 1000 µM						complex 1 > complex 3 > 2-pyridineethanol > 2-ethylpyridyne	least effect	inactive	did not exhibit toxicity; also recorded: nontoxic			
OCCc1ccccn1 [2-Pyridineethanol, 2-pyridineethanol]						> 1000 µM	> 1000 µM	> 1000 µM	> 1000 µM	> 1000 µM	complex 1 > complex 3 > 2-pyridineethanol > 2-ethylpyridyne	most significantly reduced					
[Cu4OCl6(etpy)4] [Complex 2]	> 1000 µM	> 1000 µM	> 1000 µM	> 1000 µM	> 1000 µM								inactive		turns into complex 1	turns into complex 1	adopts the same structure as compound 1

From article PMC9516696 (RSC Advances, 2022)
